What was measured:
[1] = target: Prostaglandin G/H synthase 1 (Homo sapiens) (UniProt P23219); experiment: Inhibition of COX-1 in human immunoassay; parameters: concentration or dose not given beside the values
[2] = target: T1, Prostaglandin G/H synthase 2 (Homo sapiens) (UniProt P35354); experiment: Inhibition of COX-2 in human immunoassay; parameters: concentration or dose not given beside the values
T1 sequence (whole entry): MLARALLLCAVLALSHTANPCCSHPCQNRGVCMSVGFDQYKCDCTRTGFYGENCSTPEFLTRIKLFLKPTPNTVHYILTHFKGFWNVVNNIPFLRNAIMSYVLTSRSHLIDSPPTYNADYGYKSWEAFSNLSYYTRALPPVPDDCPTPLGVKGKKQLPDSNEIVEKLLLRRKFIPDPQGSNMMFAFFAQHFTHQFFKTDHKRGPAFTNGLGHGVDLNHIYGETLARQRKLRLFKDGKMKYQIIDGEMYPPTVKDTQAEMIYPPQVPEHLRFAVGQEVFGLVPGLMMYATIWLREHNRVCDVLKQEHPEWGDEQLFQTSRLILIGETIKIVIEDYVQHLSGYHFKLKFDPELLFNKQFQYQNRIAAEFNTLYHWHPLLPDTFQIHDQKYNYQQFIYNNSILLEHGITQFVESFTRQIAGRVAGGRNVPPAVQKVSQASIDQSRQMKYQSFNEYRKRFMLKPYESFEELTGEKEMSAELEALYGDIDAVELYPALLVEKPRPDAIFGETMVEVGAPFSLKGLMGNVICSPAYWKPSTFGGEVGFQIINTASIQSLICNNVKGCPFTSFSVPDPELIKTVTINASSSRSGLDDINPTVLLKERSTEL
How it was run: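 Human COX-2 enzyme immunoassay kit, run per the manufacturer's instructions. Each compound was tested at a single concentration of 1 µM, and the read-out was percent inhibition of enzyme activity.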

Prostaglandin G/H synthase 1 (Homo sapiens), sequence (P23219 whole entry): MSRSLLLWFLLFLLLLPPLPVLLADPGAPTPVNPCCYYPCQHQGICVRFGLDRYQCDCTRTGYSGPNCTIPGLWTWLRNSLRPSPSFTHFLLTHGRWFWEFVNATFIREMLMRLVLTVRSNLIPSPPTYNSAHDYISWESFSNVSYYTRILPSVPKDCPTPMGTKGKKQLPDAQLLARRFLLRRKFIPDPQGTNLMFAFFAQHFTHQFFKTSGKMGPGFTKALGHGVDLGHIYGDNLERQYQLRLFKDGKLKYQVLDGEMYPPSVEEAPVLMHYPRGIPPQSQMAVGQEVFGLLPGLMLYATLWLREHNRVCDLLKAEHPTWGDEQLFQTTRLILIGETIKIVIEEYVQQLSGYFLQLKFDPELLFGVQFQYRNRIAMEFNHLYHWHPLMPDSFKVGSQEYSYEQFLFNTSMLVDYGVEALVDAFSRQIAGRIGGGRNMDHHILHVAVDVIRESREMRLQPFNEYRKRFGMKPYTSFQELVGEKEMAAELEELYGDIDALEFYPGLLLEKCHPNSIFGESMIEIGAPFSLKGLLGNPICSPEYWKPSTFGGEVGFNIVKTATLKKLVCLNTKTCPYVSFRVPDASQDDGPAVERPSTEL

Row | Enzyme inhibition [1] | Enzyme inhibition [2] | Structure (SMILES)
1 | 23% | 30% | NS(=O)(=O)c1ccc(CCNS(=O)(=O)c2ccc(Cl)cc2Cl)cc1
2 | 11% | 42% | NS(=O)(=O)c1ccc(N/C=C/C(=O)c2ccncc2)cc1
3 | 8% | 22% | NS(=O)(=O)c1ccc(NC(=S)NC(=O)c2ccc(Cl)cc2Cl)cc1
4 | 38% | 39% | C/C(=N\Nc1ccc(S(N)(=O)=O)cc1)c1ccccn1
5 | 23% | 48% | Cc1onc(-c2ccccc2)c1C(=O)Nc1ccc(S(N)(=O)=O)cc1
6 | 14% | 60% | CS(=O)(=O)c1cc(Nc2ccc(Br)cc2)ncn1
7 | 46% | 10% | NS(=O)(=O)c1ccc(CCNC(=O)c2ccccc2Br)cc1
8 | 61% | 22% | NS(=O)(=O)c1ccc(CCNS(=O)(=O)c2ccccc2[N+](=O)[O-])cc1
9 | 61% | 29% | NS(=O)(=O)c1ccc(Nc2nc(-c3ccccc3)cs2)cc1
10 | 14% | 27% | NS(=O)(=O)c1ccc(NC2=CC(=O)C(=O)c3ccccc32)cc1
11 | 23% | 57% | NS(=O)(=O)c1ccc(Cl)c(C(=O)Nc2cccc([N+](=O)[O-])c2)c1
12 | 11% | 54% | NS(=O)(=O)c1ccc(NCc2cnc3ccccc3n2)cc1
